The RNAGym collection of RNA variant scans (doi:10.1126/science.aae0568)
Fewer inactive variants are shown than the library holds.

B1: tRNA (parent)
chain: GUUCCGUUGGCGUAAUGGUAACGCGUCUCCCUCCUAAGGAGAAGACUGCGGGUUCGAGUCCCGUACGGAACG

Variants of: B1
Assay: yeast fitness relative to wild type (ratio to wild type); higher = fitter; tRNA-Arg(CCU), competitive growth, 37 C, YPD
Summary of the method: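 For this measurement, the tRNA-Arg(CCU) gene was varied by chemical synthesis at a 3% per-site mutation rate across 69 sites, and each variant was placed at the native genomic locus in Saccharomyces cerevisiae. The pooled strains went through a 24-hour competition in YPD at 37°C in six parallel replicates, with amplicons from start and end populations read by 100-nucleotide paired-end sequencing. Darwinian fitness relative to wild type followed from the change in each genotype's frequency. Genotypes needed ≥ 100 starting reads, and estimates < 0.5 were set to 0.5.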

Variant	yeast fitness
U13A G67A	0.9
G12A C31U A36C G39C C55U A57U	≤ 0.5
C11G A20C C24G A37G	0.542
C4A C22U A70C	0.663
C30A C34U G58C	≤ 0.5
C24U C46U A65U	0.714
U7G A43C U64A	0.682
A20G C33G U53A	≤ 0.5
C11G A69G	0.652
C5A A43C A69U A70C	0.769
U8C G9C U13A G25A A40C A57C C61A G67A	≤ 0.5
U2C A40U G58C	0.705
G18C C30U C33U C49U	0.608
C5U A14G C22A	≤ 0.5
U19C C31U G56A G67A	0.601
A14U C22U G25A C55G C60U	≤ 0.5
A14G G44C	0.928
G9C A14G C62U G63C A70C	≤ 0.5
C5U G41A C46A U47C	0.568
U13A G39A A45G U54A	≤ 0.5
G25C A36G G48A C60A	≤ 0.5
U13A A42U	1.03
C5G G10A C11G U16G	≤ 0.5
U3C A20G C29G C55U	≤ 0.5

Variant	yeast fitness
G17A U32A A43G G67C	≤ 0.5
A21U C66G	0.513
U3G A14U	0.629
U8G G12A G50C G52C C55U	0.618
U7A A20C	0.733
C11A U16G U53G	≤ 0.5
G18A A69U	0.896
A21C C30G C55G	≤ 0.5
U2A A15C C30G G67C	≤ 0.5
C30A G51A G67U	≤ 0.5
G6A G12A U13C U16A U19G G23A G58A G68A	≤ 0.5
C5U U16A C46A G68A	0.625
C31U A37U C46A C49A C55A C66G	0.663
C4U C11U A45C	0.7
C29A C30G G50C	≤ 0.5
G6C C46U C60A	0.644
C5U A14C C31A A40U C60A	≤ 0.5
C31G U59G	0.734
U3A C11U A20C U32A C62U G63A	≤ 0.5
G39C C46U C49U G56A G68C	0.54
U3C C31U U47C	0.864
A14C A15U C27U U32C U35G	0.584
G25A A37U	0.652
C24U U47A C61A	≤ 0.5

Variant	yeast fitness
G12A C24A A36U U54C C61U	≤ 0.5
G23A G56C	0.65
C30U G58A C61G	≤ 0.5
U7A C11A A20G G23A U26G G50A G52A C60U C61G	≤ 0.5
C24G A37G G63C C66G	≤ 0.5
A42C G67C A70U	0.505
C5A U19A G38C U53C C61G G67A A69C	≤ 0.5
A20C A40G A42U G50A G51C	≤ 0.5
U7A G17A G23A A45C U47A G50A	≤ 0.5
C5U C31G G51C	0.572
G17C C22G A42G C46A	≤ 0.5
A14G U32C A42C A57U C61G	≤ 0.5
C4A G18A C27A A37C C61A	≤ 0.5
G12A C29A G68A A69C	≤ 0.5
U53C	0.875
C22U A40U A65U	≤ 0.5
U8G A14G U26A C62U	0.578
C22G A42U G50U	0.523
G12C G17A C49A G56A	≤ 0.5
C5U C11A A40G C55A C66A	≤ 0.5
C5U C22U C62U	0.66
A14C A21G C29A C34U	0.612
C33G G67U G68C A69U	≤ 0.5
G12C C31G C33G U35C	0.515

Variant	yeast fitness
G10C C29G G39A U64A	≤ 0.5
C4G C5U U19A C55G U64A	≤ 0.5
U8C C33G C34G C46U	≤ 0.5
G38C G48A G56C	0.7
A21C C33U A36G G39A G44A C55G U59C	≤ 0.5
G41A G48A	0.944
G38A G39C C60A C66G	≤ 0.5
C5U G6C A21C A42U C46U C66U	≤ 0.5
U2C U64C G68A	0.578
C24G G67C	0.622
A15U C27A A65C A69C	0.577
C5A A15C C62U	≤ 0.5
G25C A43C C62A U64G C66G	≤ 0.5
U19C C66U A69C	0.685
C27U C61A	0.62
C4A C31U A42C	0.572
C22G G52C G68C	≤ 0.5
C31U G68U A69U	0.615
C34U C49U C55U	≤ 0.5
G10A C33U A40G C55G A65C	≤ 0.5
A37G A65C	0.942
A21C G23C G52C A65C	≤ 0.5
U7C G10A C29U C30G C34A	≤ 0.5
C5U C46G G52C C62G C66U	≤ 0.5

Variant	yeast fitness
C27A U35C A42U A69G	≤ 0.5
U8A A14G C24G A45C C62U	≤ 0.5
C5A C11U C31G	0.558
U32C C46U G51C C62U	≤ 0.5
C27G A57C C62U	0.511
C11U A37C A45C	0.576
A21G C29G U47G	≤ 0.5
U19C G25C U54C C61G	≤ 0.5
A36G A42G C55A	≤ 0.5
C27U U47A	0.721
G9C A14G U47C	≤ 0.5
G41A C49A G50C G68C	≤ 0.5
A20U C34A G41C G56C	≤ 0.5
U53A C66A	≤ 0.5
A45G C46U	0.991
G17C C24G U28A C30U G38U A65U A69C	≤ 0.5
U64C A65U	0.928
U32A A65G	0.719
C22A C66A G67A	≤ 0.5
U3C A15C C34G U47A C55U G68U	≤ 0.5
C5U U19G G23A	≤ 0.5
G23A C61G	0.714
G23A C33G U35G	≤ 0.5
C5U G48A G50A C55U A65C	≤ 0.5

Variant	yeast fitness
G17A A20G U28A U35A	0.561
C5G G56C A65C	0.549
C5U C11A A69U	≤ 0.5
C5U A43U C49U C66U	≤ 0.5
C30U G39A	0.897
C24U A40U	0.78
C5U C11U G38A G58C C61U C66U	0.573
G25A C29U A45U G58C	0.772
U16C A20G C29U C62U	≤ 0.5
U7A A37U	0.696
G41C A42G	0.804
U16C A45U C49U G51A A57C C60G	≤ 0.5
C33G G63U U64A	0.553
U13C C24A	0.69
C5G A45C A70C	0.725
C5G U13C A21C	0.585
C4U C5G U28C A65G	0.562
G12A G38A	0.728
G50A C61G	0.737
G6C C11G A14U C22U G44A C55A	≤ 0.5
U2G A14C A69C	≤ 0.5
A15G A20U G63A	0.603
C5G G52A G56C	≤ 0.5
U7A A36U A45G U47A G68A	≤ 0.5

Variant	yeast fitness
C11U U35A G48C C61U	≤ 0.5
C4U A21G C46A G67A	0.63
G9C A37G G41A C61G	≤ 0.5
C4U U35C A42G	0.581
U26C A45U	0.716
C11A C27G	0.589
A20U C29G C49G U53A	≤ 0.5
A21G A45U	0.902
U32G C49G C55A	0.65
G9A C30U C33A A36U C49U	≤ 0.5
A40C C60U G67A	≤ 0.5
C5U C33G C46A C66A	≤ 0.5
C24A A40G G48A C49A C61G	≤ 0.5
A14U G68C	0.694
G9C A15C	0.609
A20U C46U G63A	0.777
U7C C24A C29G	0.594
A20U U28A A40U C62A	≤ 0.5
C27G A37C G39A A45C	0.646
A14G A69C	0.729
C29G C46A U59C	0.546
G6A A20U	0.851
U8A C24G U26A G50A	≤ 0.5
